MEKK3 PB1 HTS: modulators (inhibitors or enhancers) of MEK5 binding to human MEKK3 PB1 domain; binding response (% of control), % at 10 µM; Q99759; bead-based flow cytometry, Alexa488-MEK5 binding to MEKK3; actives lie on both sides; 0 = blocked by unlabeled MEK5, 100 = vehicle; AID 1529; 290,000 compounds, 1.4% hits;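 active = binding response more than 3 SD above or below the average of its plate-row segment, actives on both sides; inconclusive = wells at one plate position flagged as instrument error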;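 also: Alexa488 bead fluorescence after subtracting the streptavidin-only scavenger bead signal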
UBC13 polyUb: inhibitors of human UBC13 polyubiquitin chain formation. inhibition, % at 20 µM. 330,000 compounds, 0.47% hits. TR-FRET. P61088; in the data active = inhibition above about 45%, passing the limit was not always enough; inconclusive = no clear call, values can overlap the other calls
Apaf-1 inh: inhibitors of human Apaf-1 apoptosome; reconstituted apoptosome caspase-3 activity, DEVD-Rh110 fluorescence; inhibition, % at 20 µM; 330,000 compounds, 0.71% hits; active = inhibition of at least 40% at 20 µM;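 also: plate controls were DMSO wells for no effect and DEVD-CHO caspase inhibitor wells for full effect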
Target sequence (O14727 whole entry, looked up): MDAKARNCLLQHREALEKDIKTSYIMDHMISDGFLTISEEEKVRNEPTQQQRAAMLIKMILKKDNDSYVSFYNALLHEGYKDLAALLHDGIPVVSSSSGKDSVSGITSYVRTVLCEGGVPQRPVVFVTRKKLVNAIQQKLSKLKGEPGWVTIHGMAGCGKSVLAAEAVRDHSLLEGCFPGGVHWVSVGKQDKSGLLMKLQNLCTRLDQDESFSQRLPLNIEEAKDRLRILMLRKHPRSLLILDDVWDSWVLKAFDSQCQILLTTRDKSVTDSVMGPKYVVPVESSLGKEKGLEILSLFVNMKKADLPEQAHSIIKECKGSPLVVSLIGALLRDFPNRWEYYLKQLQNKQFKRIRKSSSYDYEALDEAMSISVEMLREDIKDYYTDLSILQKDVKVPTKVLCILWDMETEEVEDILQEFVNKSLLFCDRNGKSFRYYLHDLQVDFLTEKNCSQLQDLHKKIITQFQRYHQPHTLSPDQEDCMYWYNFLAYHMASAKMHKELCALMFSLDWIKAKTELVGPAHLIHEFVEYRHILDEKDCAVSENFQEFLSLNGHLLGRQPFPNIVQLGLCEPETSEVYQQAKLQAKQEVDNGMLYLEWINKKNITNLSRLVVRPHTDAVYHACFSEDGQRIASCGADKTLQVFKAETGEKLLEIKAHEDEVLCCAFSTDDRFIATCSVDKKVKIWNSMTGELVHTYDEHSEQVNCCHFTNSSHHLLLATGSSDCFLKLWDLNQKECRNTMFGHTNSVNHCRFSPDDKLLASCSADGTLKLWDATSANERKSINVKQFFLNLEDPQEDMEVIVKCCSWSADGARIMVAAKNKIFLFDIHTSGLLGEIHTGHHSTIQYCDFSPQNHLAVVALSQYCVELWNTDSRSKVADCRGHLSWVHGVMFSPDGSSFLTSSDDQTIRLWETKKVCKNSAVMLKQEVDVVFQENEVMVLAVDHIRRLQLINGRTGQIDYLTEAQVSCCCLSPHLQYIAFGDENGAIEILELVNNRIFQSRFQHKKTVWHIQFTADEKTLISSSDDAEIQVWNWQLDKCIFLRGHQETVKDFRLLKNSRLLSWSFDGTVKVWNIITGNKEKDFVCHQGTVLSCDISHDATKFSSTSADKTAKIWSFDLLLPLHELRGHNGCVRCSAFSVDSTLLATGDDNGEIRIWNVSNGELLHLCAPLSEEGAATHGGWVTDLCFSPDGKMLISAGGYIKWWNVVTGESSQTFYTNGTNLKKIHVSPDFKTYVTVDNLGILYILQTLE
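Material: reconstituted apoptosome with Apaf-1, cytochrome c, caspase-9, procaspase-3, dATP. Technique: Rh110 fluorescence intensity. Buffer or medium: pH 7.5 Hepes buffer with CHAPS, BSA, DTT. Times: 30 min plus 50 min, RT.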
MEKK2 WT-MEK5: raises or lowers MEK5 binding to wildtype human MEKK2 PB1 domain; bead flow cytometry, Alexa488-MEK5 binding to MEKK2 WT; actives lie on both sides; Q9Y2U5; 290,000 compounds, 1.1% hits; binding response (% of control), % at 10 µM; in the data active = binding response below about 67% or above about 130%; inconclusive = no clear call, values can overlap the other calls; inactive = in between
MEKK2 mut-MEK5: signal of MEK5 binding to mutant human MEKK2 PB1 domain; AID 1530; 290,000 compounds, 0.35% hits; percent response, % at 10 µM; bead flow cytometry, Alexa488-MEK5 binding to MEKK2 mutant; in the data active = percent response above about 24%, passing the limit was not always enough
MEKK2wt confirm: raises or lowers MEK5 binding to wildtype human MEKK2, retest. shares compounds with MEKK3 PB1 HTS. bead flow cytometry, Alexa488-MEK5 binding to MEKK2 WT; actives lie on both sides. binding response (% of control), % at 10 µM. 5,900 compounds, 2.4% hits. AID 1892; in the data active = binding response below about 16% or above about 210%; inactive = in between
MEKK2mut confirm: signal of MEK5 binding to mutant human MEKK2, retest | shares compounds with MEKK3 PB1 HTS | bead flow cytometry, Alexa488-MEK5 binding to MEKK2 mutant | percent response, % at 10 µM | 5,900 compounds, 2% hits | AID 1893; in the data active = percent response mostly above about 71%, no sharp cut-off; inactive = mostly below about 38%;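 also: higher means compound restores mutant binding toward wildtype level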
MEKK3-MEK5 inh: confirmation of inhibitors of MEK5 binding to human MEKK3; shares compounds with MEKK3 PB1 HTS; AID 1894; bead flow cytometry, Alexa488-MEK5 binding to MEKK3; stronger effect = lower value; 5,900 compounds, 1.8% hits; binding response (% of control), % at 10 µM;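 active = binding response below 72% of control, or above a set upper limit, though filed actives all read lower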;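 also: 100% = DMSO only wells and 0% = binding blocked by excess unlabeled MEK5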
Starred values were filed as active, the others as inactive; ? = inconclusive; · = not tested or not shown; [ ] = remark or other dose. Sampled rows, rich in hits. Any-hit rate of the full collection: about 2.9%.

SMILES	MEKK3 PB1 HTS	UBC13 polyUb	Apaf-1 inh	MEKK2 WT-MEK5	MEKK2 mut-MEK5	MEKK2wt confirm	MEKK2mut confirm	MEKK3-MEK5 inh
O=C(CCn1c(=O)sc2ccccc21)NCc1ccc2c(c1)OCO2	104.0	-2.7	1.7	102.0	2.0	·	·	·
CCc1ccc(C(=O)NNc2ccc(S(N)(=O)=O)cc2)cc1	104.0	-1.7	-25.6	186.0*	36.0	101.0	-3.0	101.0
CC(=O)Nc1cc(NC(C)=O)ncn1	48.0*[inhibitor]	-2.9	5.8	57.0	9.0	99.0	-6.0	100.0
O=C(NCCN1CCCCC1)c1ccco1	129.0*	-2.1	-15.9	116.0	5.0	101.0	0.0	100.0
O=C(O)c1cccc(N/N=C/C2=C(Cl)c3cc(Cl)ccc3SC2)c1	28.0*[inhibitor]	·	·	10.0*[inhibitor]	-79.0	104.0	1.0	107.0
Cc1ccc(C2=NN(S(C)(=O)=O)C(c3ccc4nccnc4c3)C2)cc1 (stereo not given)	94.0	-5.3	0.3	3.0*[inhibitor]	6.0	92.0	-11.0	89.0
Cc1noc(NC(=O)c2cccc(Cl)c2Cl)c1C#N	73.0*[inhibitor]	5.8	-4.8	85.0	-2.0	100.0	1.0	101.0
Clc1ccc(-c2cn3cc(Br)ccc3n2)cc1Cl	150.0*	29.3	8.6	109.0	0.0	93.0	-2.0	100.0
CCN(CC)c1ccc(C=Nc2ccc(C)cc2C)c(O)c1	92.0	18.3	4.8	77.0	-7.0	·	·	·
O=C(CN1C(=O)NC2NC(=O)NC21)NN=C1CCCC1 (stereo not given)	150.0*	2.7	-4.6	109.0	0.0	104.0	7.0	102.0
Cc1nnc(SCC(=O)NCc2ccco2)[nH]c1=O	133.0*	-7.9	13.8	135.0*	7.0	104.0	3.0	102.0
COCCNC(=O)c1ccccc1NC(=O)CSc1ccc(C)cc1	104.0	-4.8	1.2	91.0	2.0	·	·	·
COc1ccc2nc3cc(Cl)ccc3c(Nc3cc(CN4CCCC4)c(O)c(CN4CCCC4)c3)c2n1	97.0	-88.5	62.4*	138.0*	22.0	138.0	26.0	96.0
Cc1ccc(Cn2c(SCC(=O)NCC3CCCO3)nc3ccsc3c2=O)cc1 (stereo not given)	102.0	29.9	2.2	98.0	-8.0	·	·	·
Cc1ccc(S(=O)(=O)N2CCCC2CNC(=O)c2ccc(F)c(F)c2)cc1 (stereo not given)	·	-5.6	17.4	·	·	·	·	·
NC(=O)CC(NC(=O)Cc1ccc(Cl)cc1)c1ccc(NCc2ccccc2)c([N+](=O)[O-])c1 (stereo not given)	106.0	-0.3	4.6	110.0	6.0	·	·	·
Cc1ccc(S(=O)(=O)Oc2cccc(/C=N/Nc3ccc(C(=O)O)cc3)c2)cc1	132.0*	20.7	-20.3	128.0	28.0	105.0	7.0	104.0
CCN(CC)CCNC(=O)c1ccc(NC(=O)C2CCN(c3ncnc4sc(C)c(C)c34)CC2)cc1	105.0	8.9	8.6	147.0*	16.0	-5.0*[inhibitor]	9.0	90.0
CC1CCc2nc3ccc(S(=O)(=O)N4CCC(C(=O)NC(C)c5ccccc5)CC4)cc3c(C(=O)O)c2C1 (stereo not given)	95.0	-7.8	4.7	100.0	-6.0	·	·	·
CCOC(=O)Cc1nc2ccccc2n(CC#N)c1=O	96.0	-3.1	1.9	98.0	-5.0	·	·	·
O=C(COC(=O)c1ccc(F)cc1)NC1CC1	·	-9.8	5.4	·	·	·	·	·
c1ccc(CN2CCC(Nc3nc(-c4cccs4)nc4ccccc34)CC2)cc1	116.0	25.2	21.1	188.0*	27.0	173.0	40.0	112.0
c1ccc2c(c1)OC(CCCN1CCCCC1)c1ccccc1S2 (stereo not given)	106.0	26.9	19.4	141.0*	27.0*	138.0	21.0	107.0
C#CCOCCOCCOCCNc1nc(N2CCN(C(=O)[C@H](CCC(=O)O)n3cc(C(N)Cc4ccc(O)cc4)nn3)CC2)nc(N2CCN(C(=O)[C@H](Cc3cc4ccccc4[nH]3)n3cc(C(N)[C@H](C)CC)nn3)CC2)n1 (stereo not given in full)	112.0	12.6	7.2	153.0*	38.0	134.0	20.0	102.0
O=C(CN1C(=O)C(=O)c2ccccc21)NC1CCCCC1	48.0*[inhibitor]	-5.8	1.8	98.0	0.0	101.0	5.0	100.0
SMILES	MEKK3 PB1 HTS	UBC13 polyUb	Apaf-1 inh	MEKK2 WT-MEK5	MEKK2 mut-MEK5	MEKK2wt confirm	MEKK2mut confirm	MEKK3-MEK5 inh
CC(=O)Nc1ccc(S(=O)(=O)Nc2nc3ccccc3nc2N2CCCC2)cc1	77.0	-3.2	9.7	84.0	-21.0	·	·	·
CC(O)[C@H]1CN=C(N)N1CCc1cc(C(F)(F)F)cc(C(F)(F)F)c1 (stereo not given in full)	89.0	10.9	4.9	101.0	4.0	·	·	·
Cc1ccc(/C=C2\C(=N)N3N=C(CC(=O)N4CCOCC4)SC3=NC2=O)o1	101.0	-13.2	-8.9	104.0	4.0	·	·	·
O=[N+]([O-])c1ccc(N2CCCCC2)cc1NCCOc1ccccc1	97.0	-16.0	6.4	101.0	-1.0	·	·	·
Cc1cc2cc(CNC(=O)c3ccco3)ccc2n1C	97.0	-19.2	-3.3	96.0	1.0	·	·	·
CN1C(=O)N(C)C2(c3ccccc3)N(C)C(=O)NC12c1ccccc1 (stereo not given)	35.0*[inhibitor]	-4.2	-6.5	50.0	-17.0	101.0	6.0	101.0
Cc1ccc(C(=O)CC(C(=O)O)n2cncn2)cc1 (stereo not given)	101.0	3.1	-12.9	102.0	-3.0	·	·	·
COC(=O)C1(CCSC)NC(c2ccco2)C2C(=O)N(C)C(=O)C21 (stereo not given)	2.0*[inhibitor]	-1.9	-0.7	1.0*[inhibitor]	-16.0	107.0	1.0	106.0
Cc1cc(C)cc(NS(=O)(=O)c2cccs2)c1	103.0	6.2	5.7	104.0	3.0	·	·	·
COc1ccc(NS(=O)(=O)c2cc(N/C(=N\S(=O)(=O)c3ccccc3)c3ccc(F)cc3)ccc2Cl)cc1	89.0	14.9	10.4	88.0	-2.0	·	·	·
CC1CN(c2ccc([N+](=O)[O-])c(NCCOc3ccc(Cl)cc3)c2)CC(C)N1 (stereo not given)	109.0	22.5	26.7	222.0*	48.0*	163.0	31.0	103.0
CCn1c(SCC(=O)NNC(=O)c2ccccc2)nnc1-c1ccco1	73.0*[inhibitor]	4.1	0.0	68.0	-13.0	99.0	-6.0	99.0
CN1CCN(Cc2nc3ccccc3c(=O)n2Cc2nc(-c3ccc4ccccc4c3)cs2)CC1	108.0	·	·	195.0*	51.0*	153.0	25.0	104.0
CN(C)CCN(C(=O)c1ccc(C(=O)c2ccccc2)cc1)c1nc2cc3c(cc2s1)OCCO3	100.0	37.6	9.6	123.0	4.0	·	·	·
O=C(CCc1ccc(S(=O)(=O)NCc2ccccc2)cc1)NCC1CCCO1 (stereo not given)	96.0	-10.4	6.1	95.0	-2.0	·	·	·
Cc1sc(NC(=O)C2=COCCO2)c(C(N)=O)c1C	·	-4.9	0.3	·	·	·	·	·

High-throughput results: PubChem BioAssay, several laboratories
